Reference: ChEMBL document CHEMBL4422614 (Eur J Med Chem, 2019)
Each block holds one compound with its values, some of them ahead of it. Activity calls are given as the source filed them. The calls are words filed in the database; no cut-off is given here.

Key:
[1] = Antioxidant activity assessed as trolox equivalent of AAPH-induced radical scavenging activity at 10 to 20 uM preincubated for 10 mins followed by AAPH addition measured every minute for 120 mins by ORAC fluorescein assay; format: functional
In short: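 ORAC values are expressed as trolox equivalents, mean ± SD of three independent experiments.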

[2] = molecular target: 3',5'-cyclic-AMP phosphodiesterase 4D (Homo sapiens, UniProt Q08499); test: Inhibition of human PDE4D2 (86 to 413 residues) catalytic domain using [3H]-cAMP as substrate after 15 mins by liquid scintillation counting method
Chain of 3',5'-cyclic-AMP phosphodiesterase 4D (Q08499 whole entry, the tested form may be a part): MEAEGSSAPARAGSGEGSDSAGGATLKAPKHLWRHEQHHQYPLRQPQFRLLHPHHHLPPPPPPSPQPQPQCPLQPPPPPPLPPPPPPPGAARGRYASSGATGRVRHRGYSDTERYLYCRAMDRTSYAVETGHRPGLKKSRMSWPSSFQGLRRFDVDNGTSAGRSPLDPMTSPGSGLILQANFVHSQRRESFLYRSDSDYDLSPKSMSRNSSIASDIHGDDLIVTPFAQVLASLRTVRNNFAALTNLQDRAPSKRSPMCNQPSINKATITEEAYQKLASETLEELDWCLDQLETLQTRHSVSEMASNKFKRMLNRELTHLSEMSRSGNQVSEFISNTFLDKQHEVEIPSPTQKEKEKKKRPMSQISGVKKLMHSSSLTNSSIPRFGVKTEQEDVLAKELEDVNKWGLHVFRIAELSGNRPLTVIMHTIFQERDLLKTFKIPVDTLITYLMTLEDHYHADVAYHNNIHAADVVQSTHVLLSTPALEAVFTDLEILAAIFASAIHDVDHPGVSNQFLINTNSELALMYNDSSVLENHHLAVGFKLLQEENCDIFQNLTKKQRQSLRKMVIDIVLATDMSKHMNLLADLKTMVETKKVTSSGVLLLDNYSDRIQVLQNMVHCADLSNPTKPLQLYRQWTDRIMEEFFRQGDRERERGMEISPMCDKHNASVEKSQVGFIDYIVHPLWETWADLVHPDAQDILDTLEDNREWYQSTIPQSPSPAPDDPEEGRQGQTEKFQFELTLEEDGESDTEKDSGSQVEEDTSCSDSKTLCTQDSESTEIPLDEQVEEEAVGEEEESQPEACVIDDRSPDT

[3] = Acute Toxicity in C57BL/6 mouse assessed as abnormal behavior up to 2000 mg/kg, ig measured over 14 days; format: organism-based; settings: in vivo, po, 336 h
In short: (§1)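 Mice given a single intragastric dose of test compound at various dosages, then observed for 14 days for death and abnormal behaviour. On day 14, animals were sacrificed and heart, liver, lungs and kidneys examined.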

[4] = Hepatotoxicity in C57BL/6 mouse assessed as abnormal changes up to 2000 mg/kg, ig after 14 days by microscopic analysis; format: toxicity, organism-based; settings: in vivo, po, 336 h; in short: as §1
[5] = Metal chelating activity assessed as inhibition of Cu(II)-induced amyloid beta (1 to 42 residues) aggregation at 25 uM after 24 hrs by thioflavin-T fluorescence assay (reference value: 156%); set-up: scale not given: the % may be the effect or the level left
In short: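 Aβ1-42 was incubated with CuSO4 with or without compound, and thioflavin T fluorescence was read. Fluorescence is given as percent of Aβ alone, as mean ± SD of three independent experiments.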

[6] = Nephrotoxicity in C57BL/6 mouse assessed as abnormal changes up to 2000 mg/kg, ig after 14 days by microscopic analysis; format: toxicity, organism-based; settings: in vivo, po, 336 h; in short: as §1
in vitro [7] = settings: Sprague-Dawley, rat
[8] = Acute Toxicity in C57BL/6 mouse lung assessed as tissue damage up to 2000 mg/kg, ig after 14 days by microscopic analysis; format: organism-based; settings: in vivo, po, 336 h; in short: as §1
[9] = Cardiotoxicity in C57BL/6 mouse assessed as tissue damage up to 2000 mg/kg, ig after 14 days by microscopic analysis; format: toxicity, organism-based; settings: in vivo, po, 336 h; in short: as §1
[10] = Metal chelating activity of the compound assessed as formation of ferric-compound complex at 50 uM after 30 mins by UV-vis spectrophotometric analysis
In short: (§2)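 UV-vis absorption spectra of compound (50 µM) were recorded in HEPES buffer alone and with 50 µM CuSO4, ZnCl2, FeSO4 or FeCl3, and spectral changes were assessed.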

[11] = Metal chelating activity of the compound assessed as formation of cupric-compound complex at 50 uM after 30 mins by UV-vis spectrophotometric analysis; in short: as §2
[12] = Nephrotoxicity in C57BL/6 mouse assessed as tissue damage up to 2000 mg/kg, ig after 14 days by microscopic analysis; format: toxicity, organism-based; settings: in vivo, po, 336 h; in short: as §1
[13] = Metal chelating activity of the compound assessed as formation of ferrous-compound complex at 50 uM after 30 mins by UV-vis spectrophotometric analysis; in short: as §2
SH-SY5Y = test: Cytotoxicity against human SH-SY5Y cells assessed as effect on cell viability at 10 uM after 24 hrs by MTT assay; format: cell-based
In short: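 SH-SY5Y viability was measured by MTT after exposure to compounds at 10 µM. Results are percent of vehicle control from three independent experiments.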

[14] = Acute Toxicity in C57BL/6 mouse up to 2000 mg/kg, ig measured every 14 days; format: organism-based; settings: in vivo, po, 336 h; in short: as §1
[15] = Acute Toxicity in C57BL/6 mouse assessed as mouse mortality up to 2000 mg/kg, ig measured over 14 days; format: organism-based; settings: in vivo, po, 336 h; in short: as §1
[16] = Toxicity in amyloid beta (25 to 35 residues) induced C57BL/6J mouse model of Alzheimer's disease assessed as emesis at 30 mg/kg/day, ig administered for 26 consecutive days; format: organism-based; settings: in vivo, po
In short: (§3)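 Mice were randomized into 7 groups. All except sham got an ICV injection of Aβ25-35 (3 nmol); sham got the same volume of saline ICV. Dosing was intragastric daily for 26 days, with 0.5% CMC-Na as vehicle for sham and model. Body weight, diarrhea and emesis-like behavior were monitored.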

Mus musculus [17] = test: Cognition enhancement activity in amyloid beta (25 to 35 residues) induced C57BL/6J mouse model of Alzheimer's disease assessed as decrease in escape latancy at 30 mg/kg/day, ig administered for 26 consecutive days by Morris water maze test; format: functional, organism-based; in short: as §3
Mus musculus [18] = test: (§4) Neuroprotection in C57BL/6J mouse model of amyloid beta (25 to 35 residues) induced Alzheimer's disease assessed as reduction in ratio of apoptotic neuron in CA1 hippocampus region at 30 mg/kg/day, ig administered for 26 consecutive days by hematoxylin and eosin staining-based light microscopic analysis (reference value: 40.6 +/- 12.5%); format: ADME, organism-based; set-up: scale not given: the % may be the effect or the level left; settings: in vivo, po
In short: (§5)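 Hippocampal CA1, CA3 and DG neurons were stained with H&E after the Aβ25-35 ICV model and 26-day intragastric dosing. Denatured cell index = denatured cells/total cells, n = 5. Values are mean ± SD, two-way ANOVA versus model.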

Mus musculus [19] = test: Cognition enhancement activity in amyloid beta (25 to 35 residues) induced C57BL/6J mouse model of Alzheimer's disease assessed as swimming speed at 4 mg/kg/day, ig administered for 26 consecutive days by Morris water maze test (reference value: 15.6 +/- 2.4 cm/sec); format: functional; in short: as §3
[20] = Acute Toxicity in C57BL/6 mouse lung assessed as abnormal changes up to 2000 mg/kg, ig after 14 days by microscopic analysis; format: organism-based; settings: in vivo, po, 336 h; in short: as §1
[21] = Toxicity in amyloid beta (25 to 35 residues) induced C57BL/6J mouse model of Alzheimer's disease assessed as loss of body weight at 30 mg/kg/day, ig administered for 26 consecutive days; format: organism-based; settings: in vivo, po; in short: as §3
Mus musculus [22] = test: Cognition enhancement activity in amyloid beta (25 to 35 residues) induced C57BL/6J mouse model of Alzheimer's disease assessed as swimming time in effective region at 30 mg/kg/day, ig administered for 26 consecutive days by Morris water maze test (4.3 +/- 1.3 sec); format: functional; in short: as §3
[23] = Drug metabolism in Sprague-Dawley rat liver microsomes assessed as metabolic rate up to 180 mins in presence of NADPH by UV-based LC-MS/MS analysis; format: ADME, Microsome; settings: 3 h
Mus musculus [24] = test: Cognition enhancement activity in amyloid beta (25 to 35 residues) induced C57BL/6J mouse model of Alzheimer's disease assessed as increase in number of virtual platform crossing at 30 mg/kg/day, ig administered for 26 consecutive days by Morris water maze test; format: functional, organism-based; in short: as §3
[25] = Metal chelating activity assessed as inhibition of Cu(II)-induced amyloid beta (1 to 42 residues) aggregation at 25 uM after 24 hrs by TEM assay
In short: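 Samples were prepared as for the ThT assay. 10 µL aliquots were applied to carbon-coated copper grids for 2 min, then stained with 3% phosphotungstic acid for 2 min and imaged by transmission electron microscopy.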

[26] = Metal chelating activity assessed as inhibition of Cu(II)/ascorbate-induced ROS production by measuring […] level at 10 uM by fluorescence assay
In short: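 A Cu-ascorbate redox system in PBS (pH 7.4) at 37 °C, with Cu(II) 5 µM, ascorbate 150 µM and coumarin-3-carboxylic acid 50 µM as the hydroxyl radical trap. Compound was pre-incubated 10 min before ascorbate was added. Fluorescence of 7-hydroxy-CCA (ex 395, em 450 nm) was read every 30 s for 15 min.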

Mus musculus [27] = test: as §4, with “in” for “in C57BL/6J mouse model of”, “induced C57BL/6J mouse model of” for “induced”, “DG” for “CA1”, “55.8” for “40.6”, “7.2%)” for “12.5%)”; format: ADME, organism-based; set-up: scale not given: the % may be the effect or the level left; settings: in vivo, po; in short: as §5
Mus musculus [28] = test: as §4, with “in” for “in C57BL/6J mouse model of”, “induced C57BL/6J mouse model of” for “induced”, “CA3” for “CA1”, “80.2” for “40.6”, “8.6%)” for “12.5%)”; format: ADME, organism-based; set-up: scale not given: the % may be the effect or the level left; settings: in vivo, po; in short: as §5
[29] = Toxicity in amyloid beta (25 to 35 residues) induced C57BL/6J mouse model of Alzheimer's disease assessed as diarrhea at 30 mg/kg/day, ig administered for 26 consecutive days; format: organism-based; settings: in vivo, po; in short: as §3
[30] = Metal chelating activity of the compound assessed as formation of zinc-compound complex at 50 uM after 30 mins by UV-vis spectrophotometric analysis; in short: as §2
in vitro [31] = settings: PAMPA
[32] = Hepatotoxicity in C57BL/6 mouse assessed as tissue damage up to 2000 mg/kg, ig after 14 days by microscopic analysis; format: toxicity, organism-based; settings: in vivo, po, 336 h; in short: as §1
Mus musculus [33] = test: Cognition enhancement activity in amyloid beta (25 to 35 residues) induced C57BL/6J mouse model of Alzheimer's disease assessed as swimming path length in virtual platform at 30 mg/kg/day, ig administered for 26 consecutive days by Morris water maze test (10.2 +/- 3.2 cm); format: functional; in short: as §3
[34] = Cardiotoxicity in C57BL/6 mouse assessed as abnormal changes up to 2000 mg/kg, ig after 14 days by microscopic analysis; format: toxicity, organism-based; settings: in vivo, po, 336 h; in short: as §1
[35] = Metal chelating activity assessed as inhibition of Cu2+-induced amyloid beta (1 to 42 residues) aggregation at 25 uM after 24 hrs by thioflavin-T fluorescence assay (reference value: 156%); set-up: scale not given: the % may be the effect or the level left
In short: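 Aβ1-42 was incubated with Cu(II) (CuSO4) with or without compound, and thioflavin T fluorescence was read. The Aβ-alone signal was set as 100%. Mean ± SD of three independent experiments.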

Mus musculus [36] = test: Cognition enhancement activity in amyloid beta (25 to 35 residues) induced C57BL/6J mouse model of Alzheimer's disease assessed as swimming speed at 30 mg/kg/day, ig administered for 26 consecutive days by Morris water maze test (reference value: 15.6 +/- 2.4 cm/sec); format: functional; in short: as §3

IC50 [2]: 4.15 µM
SMILES: COc1ccc(NC(=O)c2ccc3cccc(O)c3n2)cc1OC1CCCC1
Activity [1]: 1.98 equiv

SMILES: COc1ccc(C(=O)Nc2ccc(O)c3ncccc23)cc1OC1CCCC1.Cl
Activity [3]: Non-Toxic
Activity [4]: Non-Toxic
Activity [5]: 46%
Activity [6]: Non-Toxic
half-life (in vitro [7]; liver microsomes): 51.7 min
Activity [8]: Non-Toxic
Activity [1]: 0.63 equiv
Activity [9]: Non-Toxic
Activity [10]: Active
Activity [11]: Active
Activity [12]: Non-Toxic
Activity [13]: Active
Activity (SH-SY5Y): Non-Toxic
Activity [14]: Non-Toxic
Activity [15]: Non-Toxic
Activity [16]: Non-Toxic
Activity (Mus musculus [17]): Active
IC50 [2]: 0.492 µM
Activity (Mus musculus [18]): 13.8%
Activity (Mus musculus [19]): 15.3 cm/s
Activity [20]: Non-Toxic
Activity [21]: Non-Toxic
Time (Mus musculus [22]): 6.1 s
K [23]: 0.0134 min⁻¹
Activity (Mus musculus [24]): Active
Activity [25]: Active
Activity [26]: Active
Activity (Mus musculus [27]): 26.8%
Activity (Mus musculus [28]): 37.1%
Activity [29]: Non-Toxic
Activity [30]: Active
Papp at 10 h, 100 ug/ml (in vitro [31]): 5.9 ×10⁻⁶ cm/s
Activity [32]: Non-Toxic
Activity (Mus musculus [33]): 18 cm
Activity [34]: Non-Toxic
Activity [35]: 51%

IC50 [2]: 7.63 µM
SMILES: COc1ccc(C(=O)Nc2ccc(O)c3ncccc23)cc1OC
Activity [1]: 1.34 equiv

half-life (in vitro [7]; microsomes): 75.6 min
K [23]: 0.00917 min⁻¹
SMILES: COc1cc2c(cc1OC)C(=O)C(CC1CCN(Cc3ccccc3)CC1)C2 (stereo not drawn) [DONEPEZIL]

IC50 [2]: 7.36 µM
SMILES: COc1ccc(C(=O)Nc2cc(I)c(O)c3ncccc23)cc1OC
Activity [1]: 1.3 equiv

Activity [5]: 66%
half-life (in vitro [7]; liver microsomes): 35.8 min
K [23]: 0.0194 min⁻¹
Activity [25]: Active
Papp at 10 h, 100 ug/ml (in vitro [31]): 5.2 ×10⁻⁶ cm/s
SMILES: Oc1c(I)cc(Cl)c2cccnc12 [CLIOQUINOL]
Activity [1]: 0.6 equiv
Activity (Mus musculus [17]): Active
Activity (Mus musculus [18]): 24.2%
Activity (Mus musculus [36]): 16 cm/s
Activity (Mus musculus [19]): Active
Time (Mus musculus [22]): 5.8 s
Activity (Mus musculus [27]): 19.7%
Activity (Mus musculus [28]): 37.8%
Activity (Mus musculus [33]): 18 cm

IC50 [2]: 0.597 µM
Papp at 10 h, 100 ug/ml (in vitro [31]): 5.86 ×10⁻⁶ cm/s
SMILES: COc1ccc(C(=O)Nc2cc(I)c(O)c3ncccc23)cc1OC1CCCC1.Cl
Activity [1]: 1.01 equiv

IC50 [2]: 4.32 µM
SMILES: COc1ccc(NC(=O)c2ccc3cccc(O)c3n2)cc1OC
Activity [1]: 1.03 equiv
